# Experimental data pooled from the literature.
# Each line is one published result; the experiments were not run side by side.
# Organism: Acinetobacter baumannii
# Observed: microbial growth
SMILES,assay,test system,setting,MIC
CCCCCCC/C=C/C(=O)N1C(=O)/C(=C(\O)c2ccccc2)C(=O)C1CC(C)C (centres unmarked),,ATCC19606,,> 200 mg/L
CC(NCCCNC(=O)c1ccc(Cl)s1)c1cc2cc(Br)ccc2[nH]1 (centres unmarked),broth dilution,ATCC19606,,32 mg/L
O=C(CCCCCCCCCC[P+](c1ccccc1)(c1ccccc1)c1ccccc1)Nc1ccc(O)c(O)c1.[Br-],broth dilution,ATCC19606,18 h,> 32 mg/L
CC(C)Oc1c(NC(=O)c2ccc(NC(=O)[C@H](CC(N)=O)NC(=O)c3ccc(NC(=O)c4ccc(C#N)s4)cc3)cc2)ccc(C(=O)Nc2ccc(C(=O)O)cc2)c1O,,DSM30008,,0.125 mg/L
NC[C@H]1O[C@H](O[C@H]2[C@H](O)[C@@H](O[C@H]3O[C@H](CO)[C@@H](O)[C@H](N)[C@H]3O)[C@H](N)C[C@@H]2N)[C@H](N)C[C@@H]1O,,,,1 mg/L
CCCCCCC/C=C/C(=O)N1C(=O)/C(=C(/C)O)C(=O)C1Cc1ccc(O)cc1 (centres unmarked),,ATCC19606,,> 200 mg/L
N=C(N)c1ccc(OCc2ccc(Br)cc2COc2ccc(C(=N)N)cc2)cc1,broth dilution,ATCC17978,,> 200 mg/L
O=C(O)c1ccc(-n2cc(/C=N/Nc3ccc(Br)cc3)c(-c3ccc4ccccc4c3)n2)cc1,,ATCCBAA1605,,12.5 mg/L
O=C(CCCCCCCCCC[P+](c1ccccc1)(c1ccccc1)c1ccccc1)Nc1cc(O)c(O)c(O)c1.[Br-],broth dilution,ATCC19606,18 h,> 32 mg/L
O=C(N[C@H](CO)[C@H](O)c1ccc([N+](=O)[O-])cc1)C(Cl)Cl,,ATCC19606,,250 mg/L
NC[C@H]1O[C@H](O[C@H]2[C@H](O)[C@@H](O[C@H]3O[C@H](CO)[C@@H](O)[C@H](N)[C@H]3O)[C@H](N)C[C@@H]2N)[C@H](N)C[C@@H]1O,broth dilution,,clinical isolate,> 200 µM
C[C@@H](O)[C@H]1C(=O)N2C(C(=O)O)=C(SCCN=CN)C[C@H]12,broth dilution,KCCM40203,16 h,1 µM
CN(C)CC(C)(C)CNc1nc(F)c2c(c1O)C(=O)C1=C(O)[C@]3(O)C(=O)C(C(N)=O)=C(O)[C@@H](N(C)C)[C@@H]3C[C@@H]1C2.Cl,broth dilution,ATCC19606,,4 mg/L
COc1c2c(c(O)c3cc(F)ccc13)C(=O)C1=C(O)[C@]3(O)C(=O)C(C(N)=O)=C(O)[C@@H](N(C)C)[C@@H]3C[C@@H]1C2,broth dilution,ATCC19606,,2 mg/L
CN[C@H](CC(C)C)C(=O)N[C@H]1C(=O)N[C@@H](CC(N)=O)C(=O)N[C@H]2C(=O)N[C@H]3C(=O)N[C@H](C(=O)N[C@H](C(=O)O)c4cc(O)cc(O)c4-c4cc3ccc4O)[C@H](O)c3ccc(c(Cl)c3)Oc3cc2cc(c3O[C@@H]2O[C@H](CO)[C@@H](O)[C@H](O)[C@H]2O[C@H]2C[C@](C)(N)[C@H](O)[C@H](C)O2)Oc2ccc(cc2Cl)[C@H]1O,broth dilution,BAA747,,> 128 µM
CN(C)[C@@H]1C(O)=C(C(N)=O)C(=O)[C@@]2(O)C(O)=C3C(=O)c4c(O)cncc4C[C@H]3C[C@@H]12.Cl.Cl,broth dilution,ATCC19606,,2 mg/L
O=[N+]([O-])c1ccc(O)c2ncccc12,broth dilution,ATCC19606,,8 mg/L
